Published values of several laboratories.
Each line is one published result; the experiments were not run side by side. pIC50: −log10 of the molar value.

SMILES	target or system	test	test system	conditions	endpoint	result
OCc1ccc(N2CCc3ccccc3C2)cc1Cl	RBE	cell growth or viability, ATP luminescence		46 µM, 72 h	inhibition	84%
CCCS(=O)(=O)Oc1ccc(C=NNC(=O)CSc2nc3c(C)cccc3c(=O)n2-c2ccccc2)cc1	Staphylococcus aureus	microbial growth, well diffusion	MRSA	20 µg/mL	inhibition zone	2 mm
OCc1ccc(-c2nn(Cc3ccc(F)cc3)c3ccccc23)o1	RBE	cell growth or viability, ATP luminescence		46 µM, 72 h	inhibition	66%
Cc1n[nH]c2ccc3nc(-c4ccc(C(=O)NCCN(C)C)cc4)c4c(c3c12)CCCC4	MV4-11	cell growth or viability, resazurin		72 h	GI50	8 nM
O=C(O)c1cn(C2CC2)c2cc(N3CCNCC3)c(F)cc2c1=O	Escherichia coli	microbial growth, well diffusion	ATCC25922	100 µg/mL	inhibition zone	35 mm
Cc1ccc(-c2nn(Cc3ccccc3)c3ccccc23)o1	RBE	cell growth or viability, ATP luminescence		46 µM, 72 h	inhibition	59%
CC(C)(C)[C@H](N)C(=O)Nc1ccccc1/N=c1\cc(-c2ccc3c(c2)OCO3)oc2ccccc12	MDA-MB-468	cell growth or viability, CCK-8		1 µM	inhibition	-1.02%
CCN(Cc1ccc(F)cc1)c1ccc(CO)c(Cl)c1	RBE	cell growth or viability, ATP luminescence		46 µM, 72 h	inhibition	53%
N[C@@H](CO)C(=O)Nc1ccccc1/N=c1\cc(-c2ccc3c(c2)OCO3)oc2ccccc12	MDA-MB-468	cell growth or viability, CCK-8		1 µM	inhibition	7.66%
COCCNC(=O)c1ccc(-c2nc3ccc4[nH]ncc4c3c3c2CCCC3)cc1	MV4-11	cell growth or viability, resazurin		72 h	GI50	400 nM
OCc1ccc(-c2nn(Cc3ccncc3)c3cccnc23)o1	RBE	cell growth or viability, ATP luminescence			pIC50	5.06
C[C@H](N)C(=O)Nc1ccccc1/N=c1\cc(-c2ccc3c(c2)OCO3)oc2ccccc12	MDA-MB-468	cell growth or viability, CCK-8		1 µM	inhibition	6.3%
CN(C)CCNC(=O)c1ccc(-c2nc3ccc4[nH]ncc4c3c3c2CCCCC3)c(F)c1	MV4-11	cell growth or viability, resazurin		72 h	GI50	11 nM
C[C@H](N)C(=O)Nc1ccccc1/N=c1\cc(-c2ccc3c(c2)OCCO3)oc2c(N)cccc12	MDA-MB-468	cell growth or viability, CCK-8		1 µM	inhibition	2.63%
CN(C)CCNC(=O)c1ccc(-c2nc3ccc4[nH]ncc4c3c3c2CC3)cc1	MV4-11	cell growth or viability, resazurin		72 h	GI50	1300 nM
